Test results reported in ChEMBL document CHEMBL3585302, “Synthesis and antibacterial activities of cadiolides A, B and C and analogues” (Bioorg Med Chem, 2015).
Active and inactive are the calls of the source. The calls are words filed in the database; no cut-off is given here.

Test system: Bacillus subtilis
Experiment: Antibacterial activity against Bacillus subtilis CECT 35 assessed as inhibition of microbial growth at 125 ug/ml incubated for 18 hrs by 2-fold microtiter broth dilution method
Type: functional, organism-based
Details: not given
In short: (§1)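 Compounds in DMSO, ten 2-fold serial dilutions (125 down to 0.24 µg/mL tested). Bacteria at OD620 = 0.001 in Nutrient Broth mixed 1:1 with dilutions. Incubated overnight (18 h) at 28°C or 37°C according to strain. Growth read turbidimetrically at OD620. MIC is the lowest concentration giving complete growth inhibition. Triplicate runs. Tetracycline as reference.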

| Compound | growth inhibition (GI) |
| --- | --- |
| COc1c(Br)cc(C2=C(C(=O)c3ccc(O)c(Br)c3)C(=O)O/C2=C\c2cc(Br)c(O)c(Br)c2)cc1Br | inactive |
| COc1ccc(C2=C(C(=O)c3ccc(O)cc3)C(=O)O/C2=C\c2ccc(O)c(Br)c2)cc1Br | inactive |
| COc1ccc(C2=C(C(=O)c3ccc(O)c(Br)c3)C(=O)O/C2=C\c2ccc(O)c(Br)c2)cc1 | inactive |
| COc1c(Br)cc(C2=C(C(=O)c3ccc(O)cc3)C(=O)O/C2=C\c2cc(Br)c(O)c(Br)c2)cc1Br | inactive |
| COc1ccc(C2=C(C(=O)c3ccco3)C(=O)O/C2=C\c2ccc(O)cc2)cc1 | inactive |
| COc1ccc(C2=C(C(=O)c3cc(Br)c(O)c(Br)c3)C(=O)O/C2=C\c2cc(Br)c(O)c(Br)c2)cc1 | inactive |

Test system: Bacillus cereus
Experiment: Antibacterial activity against Bacillus cereus CECT 148 assessed as inhibition of microbial growth at 125 ug/ml incubated for 18 hrs by 2-fold microtiter broth dilution method
Type: functional, organism-based
Details: not given
In short: as §1

| Compound | growth inhibition (GI) |
| --- | --- |
| COc1c(Br)cc(C2=C(C(=O)c3ccc(O)c(Br)c3)C(=O)O/C2=C\c2cc(Br)c(O)c(Br)c2)cc1Br | inactive |
| COc1ccc(C2=C(C(=O)c3ccc(O)cc3)C(=O)O/C2=C\c2ccc(O)c(Br)c2)cc1Br | inactive |
| COc1ccc(C2=C(C(=O)c3ccc(O)c(Br)c3)C(=O)O/C2=C\c2ccc(O)c(Br)c2)cc1 | inactive |
| COc1c(Br)cc(C2=C(C(=O)c3ccc(O)cc3)C(=O)O/C2=C\c2cc(Br)c(O)c(Br)c2)cc1Br | inactive |
| COc1ccc(C2=C(C(=O)c3ccco3)C(=O)O/C2=C\c2ccc(O)cc2)cc1 | inactive |
| COc1ccc(C2=C(C(=O)c3cc(Br)c(O)c(Br)c3)C(=O)O/C2=C\c2cc(Br)c(O)c(Br)c2)cc1 | inactive |

Test system: Enterococcus faecalis
Experiment: Antibacterial activity against Enterococcus faecalis CECT 481 assessed as inhibition of microbial growth at 125 ug/ml incubated for 18 hrs by 2-fold microtiter broth dilution method
Type: functional, organism-based
Details: not given
In short: as §1

| Compound | growth inhibition (GI) |
| --- | --- |
| COc1c(Br)cc(C2=C(C(=O)c3ccc(O)c(Br)c3)C(=O)O/C2=C\c2cc(Br)c(O)c(Br)c2)cc1Br | inactive |
| COc1ccc(C2=C(C(=O)c3ccc(O)cc3)C(=O)O/C2=C\c2ccc(O)c(Br)c2)cc1Br | inactive |
| COc1ccc(C2=C(C(=O)c3ccc(O)c(Br)c3)C(=O)O/C2=C\c2ccc(O)c(Br)c2)cc1 | inactive |
| COc1c(Br)cc(C2=C(C(=O)c3ccc(O)cc3)C(=O)O/C2=C\c2cc(Br)c(O)c(Br)c2)cc1Br | inactive |
| COc1ccc(C2=C(C(=O)c3ccco3)C(=O)O/C2=C\c2ccc(O)cc2)cc1 | inactive |
| COc1ccc(C2=C(C(=O)c3cc(Br)c(O)c(Br)c3)C(=O)O/C2=C\c2cc(Br)c(O)c(Br)c2)cc1 | inactive |

Test system: Escherichia coli
Experiment: Antibacterial activity against Escherichia coli CECT 405 assessed as inhibition of microbial growth at 125 ug/ml incubated for 18 hrs by 2-fold microtiter broth dilution method
Type: functional, organism-based
Details: not given
In short: as §1

| Compound | growth inhibition (GI) |
| --- | --- |
| COc1c(Br)cc(C2=C(C(=O)c3ccc(O)c(Br)c3)C(=O)O/C2=C\c2cc(Br)c(O)c(Br)c2)cc1Br | inactive |
| COc1ccc(C2=C(C(=O)c3ccc(O)cc3)C(=O)O/C2=C\c2ccc(O)c(Br)c2)cc1Br | inactive |
| COc1ccc(C2=C(C(=O)c3ccc(O)c(Br)c3)C(=O)O/C2=C\c2ccc(O)c(Br)c2)cc1 | inactive |
| COc1c(Br)cc(C2=C(C(=O)c3ccc(O)cc3)C(=O)O/C2=C\c2cc(Br)c(O)c(Br)c2)cc1Br | inactive |
| COc1ccc(C2=C(C(=O)c3ccco3)C(=O)O/C2=C\c2ccc(O)cc2)cc1 | inactive |
| COc1ccc(C2=C(C(=O)c3cc(Br)c(O)c(Br)c3)C(=O)O/C2=C\c2cc(Br)c(O)c(Br)c2)cc1 | inactive |

Test system: Escherichia coli
Experiment: Antibacterial activity against Escherichia coli CECT 100 assessed as inhibition of microbial growth at 125 ug/ml incubated for 18 hrs by 2-fold microtiter broth dilution method
Type: functional, organism-based
Details: not given
In short: as §1

| Compound | growth inhibition (GI) |
| --- | --- |
| COc1c(Br)cc(C2=C(C(=O)c3ccc(O)c(Br)c3)C(=O)O/C2=C\c2cc(Br)c(O)c(Br)c2)cc1Br | inactive |
| COc1ccc(C2=C(C(=O)c3ccc(O)cc3)C(=O)O/C2=C\c2ccc(O)c(Br)c2)cc1Br | inactive |
| COc1ccc(C2=C(C(=O)c3ccc(O)c(Br)c3)C(=O)O/C2=C\c2ccc(O)c(Br)c2)cc1 | inactive |
| COc1c(Br)cc(C2=C(C(=O)c3ccc(O)cc3)C(=O)O/C2=C\c2cc(Br)c(O)c(Br)c2)cc1Br | inactive |
| COc1ccc(C2=C(C(=O)c3ccco3)C(=O)O/C2=C\c2ccc(O)cc2)cc1 | inactive |
| COc1ccc(C2=C(C(=O)c3cc(Br)c(O)c(Br)c3)C(=O)O/C2=C\c2cc(Br)c(O)c(Br)c2)cc1 | inactive |

Test system: Salmonella typhi
Experiment: Antibacterial activity against Salmonella typhi CECT 409 assessed as inhibition of microbial growth at 125 ug/ml incubated for 18 hrs by 2-fold microtiter broth dilution method
Type: functional, organism-based
Details: Salmonella enterica subsp. enterica serovar Typhi
In short: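 Compounds in DMSO, ten 2-fold serial dilutions (125 down to 0.24 µg/mL), mixed 1:1 with bacteria in Nutrient Broth at OD620 = 0.001. Incubated overnight (18 h) at 28 or 37 °C depending on strain. Growth read turbidimetrically at OD620; MIC is the lowest concentration completely inhibiting growth, per CLSI. Triplicate runs; tetracycline reference.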

| Compound | growth inhibition (GI) |
| --- | --- |
| COc1c(Br)cc(C2=C(C(=O)c3ccc(O)c(Br)c3)C(=O)O/C2=C\c2cc(Br)c(O)c(Br)c2)cc1Br | inactive |
| COc1ccc(C2=C(C(=O)c3ccc(O)cc3)C(=O)O/C2=C\c2ccc(O)c(Br)c2)cc1Br | inactive |
| COc1ccc(C2=C(C(=O)c3ccc(O)c(Br)c3)C(=O)O/C2=C\c2ccc(O)c(Br)c2)cc1 | inactive |
| COc1c(Br)cc(C2=C(C(=O)c3ccc(O)cc3)C(=O)O/C2=C\c2cc(Br)c(O)c(Br)c2)cc1Br | inactive |
| COc1ccc(C2=C(C(=O)c3ccco3)C(=O)O/C2=C\c2ccc(O)cc2)cc1 | inactive |
| COc1ccc(C2=C(C(=O)c3cc(Br)c(O)c(Br)c3)C(=O)O/C2=C\c2cc(Br)c(O)c(Br)c2)cc1 | inactive |

Test system: Pectobacterium carotovorum
Experiment: Antibacterial activity against Erwinia carotovora CECT 225 assessed as inhibition of microbial growth at 125 ug/ml incubated for 18 hrs by 2-fold microtiter broth dilution method
Type: functional, organism-based
Details: not given
In short: as §1

| Compound | growth inhibition (GI) |
| --- | --- |
| COc1c(Br)cc(C2=C(C(=O)c3ccc(O)c(Br)c3)C(=O)O/C2=C\c2cc(Br)c(O)c(Br)c2)cc1Br | inactive |
| COc1ccc(C2=C(C(=O)c3ccc(O)cc3)C(=O)O/C2=C\c2ccc(O)c(Br)c2)cc1Br | inactive |
| COc1ccc(C2=C(C(=O)c3ccc(O)c(Br)c3)C(=O)O/C2=C\c2ccc(O)c(Br)c2)cc1 | inactive |
| COc1c(Br)cc(C2=C(C(=O)c3ccc(O)cc3)C(=O)O/C2=C\c2cc(Br)c(O)c(Br)c2)cc1Br | inactive |
| COc1ccc(C2=C(C(=O)c3ccco3)C(=O)O/C2=C\c2ccc(O)cc2)cc1 | inactive |
| COc1ccc(C2=C(C(=O)c3cc(Br)c(O)c(Br)c3)C(=O)O/C2=C\c2cc(Br)c(O)c(Br)c2)cc1 | inactive |

Test system: Staphylococcus aureus
Experiment: Antibacterial activity against Staphylococcus aureus CECT 86 assessed as inhibition of microbial growth at 125 ug/ml incubated for 18 hrs by 2-fold microtiter broth dilution method
Type: functional, organism-based
Details: not given
In short: as §1

| Compound | growth inhibition (GI) |
| --- | --- |
| COc1c(Br)cc(C2=C(C(=O)c3ccc(O)c(Br)c3)C(=O)O/C2=C\c2cc(Br)c(O)c(Br)c2)cc1Br | inactive |
| COc1ccc(C2=C(C(=O)c3ccc(O)cc3)C(=O)O/C2=C\c2ccc(O)c(Br)c2)cc1Br | inactive |
| COc1ccc(C2=C(C(=O)c3ccc(O)c(Br)c3)C(=O)O/C2=C\c2ccc(O)c(Br)c2)cc1 | inactive |
| COc1c(Br)cc(C2=C(C(=O)c3ccc(O)cc3)C(=O)O/C2=C\c2cc(Br)c(O)c(Br)c2)cc1Br | inactive |
| COc1ccc(C2=C(C(=O)c3ccco3)C(=O)O/C2=C\c2ccc(O)cc2)cc1 | inactive |
| COc1ccc(C2=C(C(=O)c3cc(Br)c(O)c(Br)c3)C(=O)O/C2=C\c2cc(Br)c(O)c(Br)c2)cc1 | inactive |
